In ChEMBL document CHEMBL4831496, “Noncovalent EGFR T790M/L858R inhibitors based on diphenylpyrimidine scaffold: Design, synthesis, and bioactivity evaluation for the treatment of NSCLC” (Eur J Med Chem, 2021):

Assays:
[1] = tested on: A-431; experiment: Cytotoxicity against human A-431 cells harboring wild type EGFR assessed as reduction in cell viability incubated for 72 hrs by CCK8 assay; format: cell-based; details: A-431, 72 h
Outline: (§1)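 Cells kept as monolayers at 37 °C, 5% CO2, seeded 3000-4000/well for 12 h, then exposed to compounds for 72 h. CCK-8 added for 1-2 h at 37 °C, absorbance read at 450 nm. Each dose run in triplicate, experiment repeated at least three times. IC50 taken from dose-response curves.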

[2] = Cytotoxicity against human HBE cells assessed as reduction in cell viability incubated for 72 hrs by CCK8 assay; format: cell-based; outline: as §1
[3] = target: Epidermal growth factor receptor (Homo sapiens, UniProt P00533, L858R/T790M); experiment: Inhibition of EGFR L858R/T790M double mutant (unknown origin) measured after 60 mins by ADP-Glo kinase based luminescence assay
[4] = tested on: ASPC1; experiment: Antiproliferative activity against human ASPC1 cells assessed as reduction in cell viability incubated for 72 hrs by CCK8 assay; format: functional, cell-based; details: ASPC1, 72 h; outline: as §1
[5] = Selectivity index, ratio of IC50 for human A-431 cells harboring wild type EGFR (unknown origin) to IC50 for human NCI-H1975 cells harboring EGFR L858R/T790M mutant
[6] = tested on: NCI-H23; experiment: Antiproliferative activity against human NCI-H23 cells harboring KRAS mutant assessed as reduction in cell viability incubated for 72 hrs by CCK8 assay; format: functional, cell-based; details: NCI-H23, 72 h; outline: as §1
[7] = target: Epidermal growth factor receptor (Homo sapiens, UniProt P00533); experiment: Inhibition of wild type EGFR (unknown origin) measured after 60 mins by ADP-Glo kinase based luminescence assay
[8] = tested on: NCI-H1975; experiment: Antiproliferative activity against human NCI-H1975 cells harboring EGFR L858R/T790M mutant assessed as reduction in cell viability incubated for 72 hrs by CCK8 assay; format: functional, cell-based; details: NCI-H1975, 72 h; outline: as §1
[9] = tested on: A549; experiment: Antiproliferative activity against human A549 cells harboring KRAS G12S mutant assessed as reduction in cell viability incubated for 72 hrs by CCK8 assay; format: functional, cell-based; details: A549, 72 h; outline: as §1
[10] = tested on: L02; experiment: Antiproliferative activity against human L02 cells assessed as reduction in cell viability incubated for 72 hrs by CCK8 assay; format: cell-based; details: L02, 72 h

Sequence of Epidermal growth factor receptor (Homo sapiens, UniProt P00533) (P00533 whole entry): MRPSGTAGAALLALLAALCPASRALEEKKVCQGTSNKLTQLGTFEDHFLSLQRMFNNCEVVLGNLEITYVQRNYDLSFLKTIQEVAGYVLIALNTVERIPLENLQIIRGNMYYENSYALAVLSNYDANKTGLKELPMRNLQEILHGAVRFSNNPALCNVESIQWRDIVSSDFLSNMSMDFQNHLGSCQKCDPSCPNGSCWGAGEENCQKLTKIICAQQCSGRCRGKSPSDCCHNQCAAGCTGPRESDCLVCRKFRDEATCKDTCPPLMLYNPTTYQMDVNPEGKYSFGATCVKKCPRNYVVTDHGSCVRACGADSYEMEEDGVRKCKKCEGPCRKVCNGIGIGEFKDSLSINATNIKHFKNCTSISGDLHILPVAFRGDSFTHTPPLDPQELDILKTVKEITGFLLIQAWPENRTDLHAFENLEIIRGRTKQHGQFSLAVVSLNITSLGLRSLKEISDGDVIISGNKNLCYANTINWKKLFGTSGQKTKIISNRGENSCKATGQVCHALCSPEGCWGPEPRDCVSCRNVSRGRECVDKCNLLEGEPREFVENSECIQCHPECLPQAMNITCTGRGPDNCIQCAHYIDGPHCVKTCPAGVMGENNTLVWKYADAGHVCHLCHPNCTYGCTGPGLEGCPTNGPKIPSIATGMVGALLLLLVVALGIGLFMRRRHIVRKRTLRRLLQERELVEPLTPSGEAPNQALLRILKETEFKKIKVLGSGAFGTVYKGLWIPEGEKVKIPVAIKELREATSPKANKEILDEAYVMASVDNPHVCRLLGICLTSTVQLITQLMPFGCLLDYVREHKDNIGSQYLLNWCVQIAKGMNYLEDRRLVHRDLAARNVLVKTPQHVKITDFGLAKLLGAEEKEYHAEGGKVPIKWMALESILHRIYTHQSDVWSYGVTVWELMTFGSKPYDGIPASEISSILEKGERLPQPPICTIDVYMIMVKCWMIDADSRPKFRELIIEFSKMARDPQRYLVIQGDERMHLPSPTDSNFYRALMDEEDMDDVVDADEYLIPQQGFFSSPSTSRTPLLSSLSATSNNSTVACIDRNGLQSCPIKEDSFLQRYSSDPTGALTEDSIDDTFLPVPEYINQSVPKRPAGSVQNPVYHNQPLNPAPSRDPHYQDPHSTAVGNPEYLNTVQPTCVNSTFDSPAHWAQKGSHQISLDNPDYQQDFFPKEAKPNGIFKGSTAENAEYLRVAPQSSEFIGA
Sequence of Epidermal growth factor receptor (Homo sapiens, UniProt P00533, L858R/T790M) (P00533 25-1210 T790M/L858R limits assumed): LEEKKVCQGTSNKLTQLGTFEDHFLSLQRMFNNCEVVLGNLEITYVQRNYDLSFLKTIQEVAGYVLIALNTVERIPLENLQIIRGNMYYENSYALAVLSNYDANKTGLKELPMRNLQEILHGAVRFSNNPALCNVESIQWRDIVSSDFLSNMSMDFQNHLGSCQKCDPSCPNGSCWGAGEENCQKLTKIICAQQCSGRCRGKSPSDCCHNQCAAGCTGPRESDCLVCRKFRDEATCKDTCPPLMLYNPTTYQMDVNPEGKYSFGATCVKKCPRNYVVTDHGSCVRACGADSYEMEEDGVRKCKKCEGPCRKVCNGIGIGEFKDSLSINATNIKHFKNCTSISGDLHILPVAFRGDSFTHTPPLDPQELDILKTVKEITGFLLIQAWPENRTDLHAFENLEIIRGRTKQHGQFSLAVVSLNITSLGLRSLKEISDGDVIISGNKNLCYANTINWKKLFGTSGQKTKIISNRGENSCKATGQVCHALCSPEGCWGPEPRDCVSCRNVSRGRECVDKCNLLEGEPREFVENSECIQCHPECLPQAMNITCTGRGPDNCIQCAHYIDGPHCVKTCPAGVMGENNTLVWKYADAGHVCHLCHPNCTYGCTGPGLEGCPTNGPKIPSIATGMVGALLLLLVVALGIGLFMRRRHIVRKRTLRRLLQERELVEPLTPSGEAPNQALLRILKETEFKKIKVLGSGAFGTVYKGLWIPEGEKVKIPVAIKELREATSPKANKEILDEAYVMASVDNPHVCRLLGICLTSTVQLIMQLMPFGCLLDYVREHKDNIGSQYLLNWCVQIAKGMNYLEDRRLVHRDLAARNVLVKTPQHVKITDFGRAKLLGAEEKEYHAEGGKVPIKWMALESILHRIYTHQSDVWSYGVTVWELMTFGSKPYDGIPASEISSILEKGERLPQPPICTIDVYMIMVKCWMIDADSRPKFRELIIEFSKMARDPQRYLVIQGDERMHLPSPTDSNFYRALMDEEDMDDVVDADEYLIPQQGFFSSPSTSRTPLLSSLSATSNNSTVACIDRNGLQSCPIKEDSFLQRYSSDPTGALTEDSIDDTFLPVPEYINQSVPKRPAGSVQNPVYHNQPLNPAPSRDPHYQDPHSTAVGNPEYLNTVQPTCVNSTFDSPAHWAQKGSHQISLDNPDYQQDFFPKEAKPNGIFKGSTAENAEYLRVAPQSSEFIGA

Row | IC50 [3] [nM] | IC50 [4] [nM] | IC50 [6] [nM] | IC50 [7] [nM] | IC50 [8] [nM] | IC50 [9] [nM] | Compound | IC50 [1] [nM] | IC50 [2] [nM] | Ratio IC50 [5] | IC50 [10] [nM]
1 | 98.8 | < 156 | 554 | 4.5 | < 78.1 | < 78 | O=C(NO)c1ccccc1Nc1nc(Nc2ccc(CN3CCOCC3)cc2)ncc1Cl | 2430 | 29100 | >31.08 | < 1250
2 | 116 | 1410 | 801 | 169 | 109 | 109 | O=C(NO)c1ccccc1Nc1nc(Nc2ccc(N3CCOCC3)cc2)ncc1Cl | 1580 | > 40000 | 14.46 | 2190
3 | 199 | – | – | 81.4 | > 10000 | – | O=C(O)c1ccccc1Nc1nc(Nc2ccc(OCC(=O)N3CCOCC3)cc2)ncc1Cl | – | – | – | 15500
4 | 64.8 | 1230 | 665 | 1.25 | 321 | 321 | O=C(NO)c1ccccc1Nc1nc(Nc2ccc(OCCCN3CCOCC3)cc2)ncc1Cl | 1400 | 26500 | 4.38 | 1730
5 | 65.4 | 1580 | 6400 | 50.2 | 1110 | 1110 | O=C(COc1ccc(Nc2ncc(Cl)c(Nc3ccccc3C(=O)NO)n2)cc1)NO | 2060 | > 40000 | 1.86 | 7870
6 | 113 | 750 | 1740 | 126 | 385 | 385 | O=C(CN1CCOCC1)Nc1ccc(Nc2ncc(Cl)c(Nc3ccccc3C(=O)NO)n2)cc1 | 1530 | > 40000 | 3.98 | 2110
7 | 16 | 530 | 820 | 57.3 | 129 | 129 | O=C(NO)c1ccccc1Nc1nc(Nc2ccc(OCC(=O)N3CCOCC3)cc2)ncc1Cl | 670 | 20200 | 5.19 | 4810
8 | 6.82 | 244 | 642 | 0.763 | 822 | 203 | CN1CCN(CCOc2ccc(Nc3ncc(Cl)c(Nc4ccccc4C(=O)NO)n3)cc2)CC1 | 692 | 29800 | 0.84 | 1950
9 | 117 | 374 | 8420 | 1.09 | 245 | 245 | CNC(=O)c1ccccc1Nc1nc(Nc2ccc(CN3CCC(C(=O)NO)CC3)cc2)ncc1Cl | 1160 | 15900 | 4.72 | 1280
10 | 45 | < 156 | 2110 | 46.7 | 156 | 156 | CNC(=O)c1ccccc1Nc1nc(Nc2ccc(OCCCN3CCC(C(=O)NO)CC3)cc2)ncc1Cl | 448 | 8570 | 2.88 | < 1250
11 | 3.89 | – | – | – | 333 | – | CNC(=O)c1ccccc1Nc1nc(Nc2ccc(NC(=O)CN3CCOCC3)c(C)c2)ncc1Cl | – | – | – | –
12 | 49.9 | 499 | 1540 | 119 | 329 | 329 | CNC(=O)c1ccccc1Nc1nc(Nc2ccc(N3CCC(C(=O)NO)CC3)cc2)ncc1Cl | 127 | 12600 | 0.39 | 1730
13 | 68.8 | < 156 | 217 | 6.56 | < 78.1 | < 78 | CN1CCN(c2ccc(Nc3ncc(Cl)c(Nc4ccccc4C(=O)NO)n3)cc2)CC1 | 253 | 22600 | >3.24 | < 1250
14 | 0.245 | – | – | 32 | 2900 | – | CCOC(=O)c1ccccc1Nc1nc(Nc2ccc(OCC(=O)N3CCOCC3)cc2)ncc1Cl | – | – | – | 30200

Row | Compound | IC50 [3] [nM] | IC50 [4] [nM] | IC50 [6] [nM] | IC50 [7] [nM] | IC50 [8] [nM] | IC50 [9] [nM] | IC50 [1] [nM] | IC50 [2] [nM] | Ratio IC50 [5] | IC50 [10] [nM]
15 | C=CC(=O)Nc1cc(Nc2nccc(-c3cn(C)c4ccccc34)n2)c(OC)cc1N(C)CCN(C)C [OSIMERTINIB] | – | – | – | – | […] | – | – | – | – | –
